Most compounds without a hit are left out; they make up all but 3.5% or so of the library.
STAT1 act = increases IFN-gamma driven STAT1 reporter signal; activation (% of control), % at 5.5 µM; 200,000 compounds, 2.6% hits; AID 932; NIH 3T3 STAT1-luciferase reporter, luminescence; 100% = IFN-gamma alone, no compound;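 active means activation above the screen-wide mean activation plus 3 SD, cut at about 130% in these data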;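 further: raw ratio to IFN-gamma control signal so 100% means no change and 0% no light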
NF-kB neuron act = NF-kB expression increase, human neuronal cells. 190,000 compounds, 1.6% hits. AID 1239. NF-kB reporter expression; active compounds read high. fold change at 12.5 µM; in the data active means fold change above about 3.3
FLuc inhib CS = inhibits firefly luciferase, flagging false hits in luciferase inhibition screens; 200,000 compounds, 1.5% hits; P08659; AID 1006; ATPLite firefly luciferase biochemical luminescence, 10 min; inhibition, % at 10 µM;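 active means inhibition above about 50% when tested at 10 µM, limit read from the data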
Target sequence (P08659 whole entry, looked up): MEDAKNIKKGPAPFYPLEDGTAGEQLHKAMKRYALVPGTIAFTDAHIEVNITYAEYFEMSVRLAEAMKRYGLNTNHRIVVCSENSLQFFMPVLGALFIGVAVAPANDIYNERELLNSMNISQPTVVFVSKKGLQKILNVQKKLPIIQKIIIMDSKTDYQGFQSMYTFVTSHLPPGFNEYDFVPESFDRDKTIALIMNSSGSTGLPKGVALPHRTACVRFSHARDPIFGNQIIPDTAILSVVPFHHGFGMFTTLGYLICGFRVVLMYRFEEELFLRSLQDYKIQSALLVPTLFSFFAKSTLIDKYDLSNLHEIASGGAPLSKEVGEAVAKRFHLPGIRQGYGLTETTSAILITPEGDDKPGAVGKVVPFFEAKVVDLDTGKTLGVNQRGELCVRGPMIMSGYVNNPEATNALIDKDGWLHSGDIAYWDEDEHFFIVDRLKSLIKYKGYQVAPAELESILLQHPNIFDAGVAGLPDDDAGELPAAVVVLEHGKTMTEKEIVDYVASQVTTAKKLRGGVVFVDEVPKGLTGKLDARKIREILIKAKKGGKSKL
Pf gametocyte = P. falciparum stage V gametocyte viability inhibition; P. falciparum stage V gametocytes, ATP luminescence, 24 h; inhibition, % at 10.9 µM; 150,000 compounds, 0.065% hits; AID 743093;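 active means inhibition above the mean plus 3 SD of compounds within the control limits, set per campaign, cut at about 38% in these data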;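 further: 0% = DMSO wells and 100% = medium only without gametocytes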
APP 5'UTR act = APP 5'UTR luciferase reporter activation. SH-SY5Y APP 5'UTR luciferase reporter, luminescence; zero percent = DMSO vehicle wells. activation, % at 2 µM. 190,000 compounds, 1% hits. AID 1276;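 active means activation above a set limit, based on mean plus 3 SD of controls, cut at about 140% in these data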
FLuc act counter = affects firefly luciferase, flagging false hits in luciferase stimulation screens. P08659. ATPlite luciferase biochemical, luminescence, 10 min; 0 = ATP-free wells, 1 = DMSO control. activation factor at 10 µM. 200,000 tested, under 10 active;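 active means luciferase activation factor, scaled between plate controls, of at least 2 with compound at 10 µM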
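Assay system: Luciferase/luciferin detection reagent, cell-free biochemical luciferase assay / Read-out: luciferase activation / Benchmarks: No-ATP low control, compound-free enzyme-plus-ATP high control / Medium: PBS buffer for ATP / Detection: luminescence measurement of luciferase light output / Schedule: 10 min at ambient temperature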
STAT1 act conf = confirmation of STAT1 signaling activators. shares compounds with STAT1 act. NIH 3T3 STAT1-luciferase reporter, IFN-gamma potentiation, luminescence; 100% = IFN-gamma EC80 alone, no compound. activation (% of control), % at 5.7 µM. 1,200 compounds, 97% hits;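 active means activation above a set limit carried over from the earlier primary STAT1 screen, cut at about 140% in these data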;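 further: simple ratio to median IFN-gamma plus DMSO wells so 0% means no light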
NFkB act = NF-kappaB activation in STAT1 activator counter-screen | shares compounds with STAT1 act | HEK293T NF-kB luciferase reporter, TNF-alpha stimulated, luminescence; 100% = TNF-alpha with vehicle only | activation (% of control), % at 5.7 µM | 1,200 compounds, 43% hits;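 active means activation above the mean of solvent-only control wells plus 3 SD, set per campaign, cut at about 130% in these data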;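 further: TNF-alpha given at a submaximal dose yielding about 80% of full reporter signal; values are well signal over median control so 100% means no change and 0% no light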
STAT3 act 2 = human STAT3 activation in STAT1 activator counter-screen. U3A cells STAT3-luciferase reporter, IL-6, luminescence; cells lack STAT1; 100 = IL-6 alone, no compound effect. 1,200 compounds, 46% hits. shares compounds with STAT1 act. activation (% of control), % at 5.7 µM;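 active means activation above the solvent-only control well mean plus 3 SD, set per plate batch, cut at about 110% in these data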;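 further: 0% = no luminescence and 100% = median IL-6 plus DMSO wells; higher means more STAT3 reporter activation so hits are non-selective activators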
* marks the source's active call; other numbers are inactive results.

How did Cc1nc2cc(NC(=O)N3c4ccccc4CC3C)ccc2n1C (configuration not stated) do in these assays?
STAT1 act: 151.2*; NF-kB neuron act: 4.02*; FLuc inhib CS: 86.0*; Pf gametocyte: 0.6; FLuc act counter: 0.1; STAT1 act conf: 217.9*; NFkB act: 132.1; STAT3 act 2: 132.2*

What do the screens show for `N/C(=N\OC(=O)COc1ccc(Cl)cc1Cl)c1ccncc1`?
STAT1 act: 154.6*; NF-kB neuron act: 6.23*; FLuc inhib CS: 17.4; Pf gametocyte: -12.3; APP 5'UTR act: 175.4*; FLuc act counter: 0.8; STAT1 act conf: 206.4*; NFkB act: 146.4*; STAT3 act 2: 123.7*

How did [N-]=[N+]=NCCN1CCN(CCc2ccccc2)CCC1=O do in these assays?
Pf gametocyte: 16.7

How did O=C(O)C(C(=O)/C=C/c1ccco1)=C1SCCS1 do in these assays?
STAT1 act: 94.5; NF-kB neuron act: 1.52; FLuc inhib CS: 0.8; APP 5'UTR act: 2.9; FLuc act counter: 1

What do the screens show for `O=C(COC(=O)c1ccccc1C(=O)c1ccc(Cl)cc1)NCC1CCCO1` (configuration not stated)?
STAT1 act: 93.7; NF-kB neuron act: 0.92; FLuc inhib CS: -6.2; APP 5'UTR act: 6.1; FLuc act counter: 1.1

Results for COc1ccc(-c2nn(-c3ccccc3)cc2CO)cc1OC ?
STAT1 act: 98.0; NF-kB neuron act: 0.94; FLuc inhib CS: 3.8; APP 5'UTR act: 17.1; FLuc act counter: 1

What do the screens show for `COc1ccc(NC(=O)C2CC(c3ccc(Cl)cc3)=NO2)cc1OC` (configuration not stated)?
Pf gametocyte: -10.9

What do the screens show for `O=C(CSc1nc2ccccc2c(=O)n1NC(=O)c1ccccc1)c1ccccc1`?
STAT1 act: 150.7*; NF-kB neuron act: 2.03; FLuc inhib CS: 9.6; Pf gametocyte: -8.0; APP 5'UTR act: 94.8; FLuc act counter: 0.9; STAT1 act conf: 159.1*; NFkB act: 125.1; STAT3 act 2: 124.9*

Results for Cc1ccc(C)c(N(CC(=O)Nc2ccc(-c3nc4ccc(C)cc4s3)cc2)S(C)(=O)=O)c1 ?
STAT1 act: 115.9; NF-kB neuron act: 1.05; FLuc inhib CS: 0.0; Pf gametocyte: 16.2; APP 5'UTR act: 47.9; FLuc act counter: 1

What do the screens show for `COc1ccc(-c2cc(=NC(CC(C)C)C(=O)O)c3cc(C)ccc3o2)cc1` (configuration not stated)?
STAT1 act: 155.7*; NF-kB neuron act: 4.33*; FLuc inhib CS: 10.8; Pf gametocyte: 6.4; APP 5'UTR act: 126.1; FLuc act counter: 0.9; STAT1 act conf: 143.8*; NFkB act: 135.7*; STAT3 act 2: 107.9

What do the screens show for `COc1ccc(C(=O)C(C)Oc2cccc(NC(=O)c3cccc([N+](=O)[O-])c3)c2)cc1` (configuration not stated)?
STAT1 act: 87.7; NF-kB neuron act: 1.17; FLuc inhib CS: -0.4; Pf gametocyte: -11.2; APP 5'UTR act: -12.6; FLuc act counter: 1

What do the screens show for `O=C(c1ccc(-c2cccc(Cl)c2Cl)o1)N1CCOCC1`?
STAT1 act: 162.4*; NF-kB neuron act: 4.54*; FLuc inhib CS: 29.4; Pf gametocyte: 14.5; APP 5'UTR act: 108.5; FLuc act counter: 0.7; STAT1 act conf: 200.6*; NFkB act: 143.2*; STAT3 act 2: 114.5*

How did CNC(=O)n1cc(C)c(-c2cccs2)n1 do in these assays?
Pf gametocyte: -5.3

Results for Cc1ccc(Nc2ncnc3c2oc2ccccc23)cc1 ?
STAT1 act: 171.2*; NF-kB neuron act: 5.42*; FLuc inhib CS: 8.6; APP 5'UTR act: 152.4*; FLuc act counter: 0.9; STAT1 act conf: 231.3*; NFkB act: 154.9*; STAT3 act 2: 116.6*

How did CCOC(=O)c1cnc(SCCc2ccccc2)nc1N do in these assays?
STAT1 act: 165.1*; NF-kB neuron act: 6.91*; FLuc inhib CS: 14.6; Pf gametocyte: 13.7; APP 5'UTR act: 190.2*; FLuc act counter: 0.9; STAT1 act conf: 188.6*; NFkB act: 130.8; STAT3 act 2: 118.7*

How did CN=c1c([N+](=O)[O-])nn(-c2ccc3c(c2)OCCO3)n1O do in these assays?
STAT1 act: 115.3; NF-kB neuron act: 1.44; FLuc inhib CS: 1.9; Pf gametocyte: 1.0; APP 5'UTR act: 20.1; FLuc act counter: 1

What do the screens show for `O=C(NCCc1ccccc1)c1cccnc1N1CCCCCC1`?
STAT1 act: 106.6; NF-kB neuron act: 1.25; FLuc inhib CS: -3.1; Pf gametocyte: 3.2; APP 5'UTR act: -0.1; FLuc act counter: 1

How did N#Cc1ccsc1NC(=O)COC(=O)c1ccc(NC(N)=O)cc1 do in these assays?
STAT1 act: 165.7*; NF-kB neuron act: 1.13; FLuc inhib CS: 5.7; Pf gametocyte: -41.7; APP 5'UTR act: 128.1; FLuc act counter: 0.9; STAT1 act conf: 198.9*; NFkB act: 137.4*; STAT3 act 2: 141.0*

Results for CCOC(=O)c1ccc(Oc2cc(C)nc(Cl)n2)cc1 ?
Pf gametocyte: 16.6

Results for O=C(Nc1ccc(NC(=O)c2ccco2)cc1)c1ccc2c(c1)OCCO2 ?
STAT1 act: 83.7; NF-kB neuron act: 0.76; FLuc inhib CS: 7.9; Pf gametocyte: 14.2; APP 5'UTR act: -34.1; FLuc act counter: 0.9

Results for Cc1cc(N2CCN(C)CC2)ccc1NC(=O)c1c2c(nc3ccccc13)CCN(Cc1ccccc1)C2 ?
STAT1 act: 165.7*; NF-kB neuron act: 1.33; FLuc inhib CS: -3.2; APP 5'UTR act: -12.5; FLuc act counter: 1; STAT1 act conf: 118.3; NFkB act: 110.5; STAT3 act 2: 114.9*

How did COc1ccc(Nc2ncnc3c2oc2ccccc23)cc1 do in these assays?
STAT1 act: 163.2*; NF-kB neuron act: 3.4*; FLuc inhib CS: 7.7; APP 5'UTR act: 117.2; FLuc act counter: 0.9; STAT1 act conf: 203.7*; NFkB act: 133.7*; STAT3 act 2: 104.3

How did C=CCSc1nnc2c(n1)[nH]c1c(C)cccc12 do in these assays?
STAT1 act: 154.2*; NF-kB neuron act: 2.39; FLuc inhib CS: 15.7; APP 5'UTR act: 119.3; FLuc act counter: 0.8; STAT1 act conf: 176.0*; NFkB act: 118.1; STAT3 act 2: 88.9

Screens as filed in PubChem BioAssay.
